Values joined by “and” are separate entries in the source; they are usually repeats but may differ in a detail not shown here. Equal entries are not always repeated.
How the values were obtained:
[1] = Population pharmacokinetic; type: in vivo, human; settings: for geometric mean AUC24h,ss higher in Chinese patients than in White patients / geometric mean C max,ss higher in Chinese patients than in White patients: 100 mg BID, empirical Bayes estimates, Chinese n = 105, White n = 512
Summary of the method: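 Pooled plasma acalabrutinib/ACP-5862 data from 14 trials, with China study intensive and sparse schedules, were fitted to the existing model. Parent: two-compartment, five transit compartments. Metabolite: two-compartment, formation fixed at 0.4 CL/F. BOV was on MTT and F1; BSV on clearances and volumes. Race (East Asian vs non-East Asian), PPI, ECOG and health status were tested as proportional shifts. Estimation used NONMEM SAEM/IMP, with BLQ handled by M3.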

[2] = test system: R/R MCL; test: Exposure-efficacy; type: in vivo, human; settings: for relationship between exposures and efficacy endpoints (BOR and SPD): Chinese patients with R/R MCL (n = 34), 100 mg BID
Summary of the method: (§1)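 Chinese pivotal phase 1/2 study (MCL n = 34; CLL n = 60). Per-patient acalabrutinib, ACP-5862 and total active moiety AUC_24h,ss and C_max,ss were taken from pop-PK post hoc estimates. Total active moiety was adjusted for BTK potency and protein binding. Best overall response was assessed by an independent review committee: CR/PR/SD/PD for MCL, PR/PRL/SD for CLL/SLL. SPD change from baseline was also scored. Analysis was graphical plus logistic regression.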

[3] = test system: R/R CLL/SLL; test: Exposure-efficacy; type: in vivo, human; settings: for relationship between exposures and efficacy endpoints (BOR and SPD): Chinese patients with R/R CLL/SLL (n = 60), 100 mg BID
Summary of the method: as §1

[4] = humans, cited from earlier work
[5] = test system: BTK; settings: cited from earlier work
[6] = used for total active concentration; cited from earlier work
[7] = type: in vivo, human; settings: noncompartmental analysis, patients with intensive PK sampling
[8] = Exposure-safety; type: in vivo, human
Summary of the method: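 Pooled seven studies (six global plus China; n = 476). Endpoints were incidence of grade ≥2 AEs, grade ≥3 AEs, and grade ≥2 AEs of clinical interest occurring in ≥5% of patients (MedDRA v21.1). Post hoc pop-PK steady-state exposures (acalabrutinib AUC_24h,ss primary) were related to AE incidence by graphical plots and logistic regression with 95% CI. Analysis was run for the global and Chinese populations.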

[9] = radio-labelled dose, humans; cited from earlier work
[10] = test system: BTK; settings: 100 mg BID, clinical pharmacodynamic data; cited from earlier work
[11] = cited from earlier work
[12] = test system: breast cancer‐resistance protein (BCRP); settings: cited from earlier work
[13] = test system: CYP3A enzymes; settings: cited from earlier work
[14] = cited from earlier work; remark: listed apart in the source
[15] = at a 400 mg daily dose; cited from earlier work
[16] = Chinese R/R MCL, n = 34, 100 mg BID
[17] = Chinese R/R CLL/SLL, n = 60, 100 mg BID

CC#CC(=O)NCCCC(=O)c1nc(-c2ccc(C(=O)Nc3ccccn3)cc2)c2c(N)nccn12 [ACP‐5862]
geometric mean AUC24h,ss higher in Chinese patients than in White patients [1]: 28%
geometric mean C max,ss higher in Chinese patients than in White patients [1]: 28%
CLM/F, apparent clearance of metabolite, estimate (RSE %) ([1]; final model fixed effect): 21.5 (0.6) L/h
QM/F, apparent intercompartmental clearance for metabolite, estimate (RSE %) ([1]; final model fixed effect): 21.1 (2.9) L/h
VcM/F, apparent volume of the central compartment for metabolite, estimate (RSE %) ([1]; final model fixed effect): 24.3 (1.7) L
VpM/F, apparent volume of the peripheral compartment for metabolite, estimate (RSE %) ([1]; final model fixed effect): 90.9 (1.3) L
BSV CLM/F, estimate (RSE %) ([1]; random effect): 13.2 (18.7) L/h
BSV QM/F, estimate (RSE %) ([1]; random effect): 62.4 (13.8) L/h
BSV VcM/F, estimate (RSE %) ([1]; random effect): 37.4 (13.7) L
BSV VpM/F, estimate (RSE %) ([1]; random effect): 29.3 (18.8) L
relationship between exposures and efficacy endpoints (BOR and SPD) [2]: flat relationships
relationship between exposures and efficacy endpoints (BOR and SPD) [3]: flat relationships
mean terminal half‐life [4]: 6.6 h
potency for BTK inhibition compared with acalabrutinib [5]: approximately 0.5 fold
free fraction (fu) [6]: 0.013

CC#CC(=O)N1CCC[C@H]1c1nc(-c2ccc(C(=O)Nc3ccccn3)cc2)c2c(N)nccn12 [acalabrutinib]
AUC higher in Chinese participants than in White patients [7]: 48%
geometric mean AUC24h,ss higher in Chinese patients than in White patients [1]: 28%
geometric mean C max,ss higher in Chinese patients than in White patients [1]: 28%
CL/F higher in healthy participants than in patients with B‐cell malignancies ([1]; covariate analysis): 64.5%
Vp/F lower in healthy participants than in patients with B‐cell malignancies ([1]; covariate analysis): 42.4%
decrease in CL/F, ECOG performance status ≥2 compared with ECOG ≤1 ([1]; covariate analysis): 12.8%
reduction of F1 by PPIs ([1]; covariate analysis): 30.7%
CL/F, apparent clearance of parent drug, estimate (RSE %) ([1]; final model fixed effect): 130.3 (0.4) L/h
Ka, first‐order absorption rate constant, estimate (RSE %) ([1]; final model fixed effect): 1.4 (6.6) h^−1
MTT, mean transit time, estimate (RSE %) ([1]; final model fixed effect): 0.4 (5) h
Q/F, apparent intercompartmental clearance for parent drug, estimate (RSE %) ([1]; final model fixed effect): 19.5 (1.3) L/h
Vc/F, apparent volume of the central compartment for parent drug, estimate (RSE %) ([1]; final model fixed effect): 28.8 (4.5) L
Vp/F, apparent volume of the peripheral compartment for parent drug, estimate (RSE %) ([1]; final model fixed effect): 105.6 (0.7) L
F higher in East Asian compared with non‐East Asian individuals ([1]; race covariate): 23% and ~ 23%
Vp/F lower in East Asian compared with non‐East Asian individuals ([1]; race covariate): 38%
BOV F1, between‐occasion variability, estimate (RSE %) ([1]; random effect): 52.9 (1.7)
BOV MTT, between‐occasion variability, estimate (RSE %) ([1]; random effect): 125 (2.2) h
BSV CL/F, between‐subject variability, estimate (RSE %) ([1]; random effect): 23.2 (5.6) L/h
BSV Vc/F, estimate (RSE %) ([1]; random effect): 306 (6.3) L
BSV Vp/F, estimate (RSE %) ([1]; random effect): 35.9 (6.9) L
CL/F_ECOG2+, covariate effect of ECOG on CL/F, estimate (RSE %) ([1]; relative change (1 + estimate)): −0.128 (43.9)
CL/F_HEALTHGP, covariate effect of healthy individuals on CL/F, estimate (RSE %) ([1]; relative change (1 + estimate)): 0.645 (17.1)
Vp/F_HEALTHGP, covariate effect of healthy individuals on Vp/F, estimate (RSE %) ([1]; relative change (1 + estimate)): −0.424 (5.9)
best overall response CR, number of patients [2, 16]: 12
best overall response PD, number of patients [2, 16]: 4
best overall response PR, number of patients [2, 16]: 16
best overall response SD, number of patients [2, 16]: 1
relationship between exposures and efficacy endpoints (BOR and SPD) [2]: flat relationships
best overall response PR, number of patients [3, 17]: 50
best overall response PRL, number of patients [3, 17]: 2
best overall response SD, number of patients [3, 17]: 6
relationship between exposures and efficacy endpoints (BOR and SPD) [3]: flat relationships
relationship of acalabrutinib AUC24h,ss with grade ≥2 or ≥3 adverse events ([8]; both Chinese patients and the overall population, 100–400 mg daily doses): flat relationship
relationship between acalabrutinib AUC24h,ss and grade ≥3 AEs ([8]; overall population, 100 mg BID): flat relationship
relationship between acalabrutinib AUC24h,ss and grade ≥2 and grade ≥3 AEs ([8]; overall population, logistic regression, daily doses 100 to 400 mg): no statistically significant relationship
median time to peak plasma concentration (T max) ([4]; after oral administration): 0.75 h
absolute bioavailability [4]: 25%
mean steady‐state volume of distribution (Vss) [4]: approximately 34 L
mean terminal half‐life [4]: 1.4 h
dose excreted as unchanged acalabrutinib in urine and faeces [9]: less than 2%
dose recovered in the faeces [9]: 84%
dose recovered in the urine [9]: 12%
BTK occupancy over 24 h [10]: maximal
solubility, pH dependence [11]: solubility decreasing with increasing pH
BCRP substrate status [12]: substrate
metabolism by CYP3A enzymes into ACP‐5862 [13]: predominantly metabolized
incidence of atrial fibrillation and haemorrhage compared with ibrutinib [14]: lower incidence
maximum tolerated dose [15]: not observed

Source: article PMC12199099 (British Journal of Clinical Pharmacology, 2025)
